Assay results pooled from the literature.
Lines come from different studies, so protocols differ.
Observed: cell growth or viability

SMILES	cell line	method	time	CC50
C=CC(=O)Nc1cccc(-c2snc3cc(-c4ccc(N)c(OC)c4)cnc23)c1	Vero	resazurin	–	21 µM
Clc1ccc(CCC(Cn2ccnc2)Sc2c(Cl)cccc2Cl)cc1 (stereo not drawn)	Vero	WST-1	18 h	34.9 µM
CC(=O)c1cccc(NC(=O)C(=O)[C@H](CC(C)C)NC(=O)[C@H](CC(C)C)NC(=O)[C@H](CC(C)C)NC(=O)OCc2ccccc2)c1	Vero	ATP luminescence	48 h	17.7 µM
COc1cc(Nc2ccnc3ccc(Br)cc23)cc(OC)c1OC	Vero	resazurin	–	28.6 µM
Cc1cc(N)c2cc(NC(=O)Nc3ccc4nc(C)cc(N)c4c3)ccc2n1	BHK-21	MTT	42 h	49 µM
OCCCCCCC1COOC2(CCCCCCCCCCC2)OOC1	BHK-21	WST-1	72 h	3.4 µM
O=C(NCc1ccc(Cl)cc1)C1CC1c1ccccc1 (stereo not drawn)	BHK-21	MTT	–	> 100 µM
C[C@H]1[C@H](OC(=O)CCC(=O)O)O[C@@H]2O[C@@]3(C)CC[C@H]4[C@H](C)CC[C@@H]1[C@@]24OO3	Vero	WST-1	18 h	29.2 µM
O=C(Nc1ncc([N+](=O)[O-])s1)c1ccco1	BHK-21	MTT	–	> 10 µM
Cc1cc(C)cc([C@@H]2C[C@H]2C(=O)NC(C(=O)NC2CC2)c2ccc(C)c(C)c2)c1 (stereo partly drawn)	BHK-21	MTT	24 h	~10 µM
O=C(Nc1ncc([N+](=O)[O-])s1)c1cc(Cl)ccc1Cl	BHK-21	MTT	–	> 100 µM
Nc1ccc(-c2ccc(Nc3cc(S(=O)(=O)O)c(N)c4c3C(=O)c3ccccc3C4=O)cc2)c(S(=O)(=O)O)c1	BHK-21	MTT	42 h	177 µM
